Source: ChEMBL document CHEMBL4130513, “Jozilebomines A and B, Naphthylisoquinoline Dimers from the Congolese Liana Ancistrocladus ileboensis, with Antiausterity Activities against the PANC-1 Human Pancreatic Cancer Cell Line” (J Nat Prod, 2017)
Calls of active or inactive are those of the source. No cut-off for these calls is given here.

Experiments:
Plasmodium falciparum = experiment: Antiplasmodial activity against Plasmodium falciparum NF54 assessed as reduction in [3H]hypoxanthine incorporation pretreated for 48 hrs followed by [3H]hypoxanthine addition measured after 24 hrs by liquid scintillation counting method; assay type: functional, organism-based
Trypanosoma cruzi = experiment: Antitrypanosomal activity against Trypanosoma cruzi trypomastigote forms infected in rat L6 cells after 96 hrs by CPRG/Nonidet substrate based photometric method; assay type: functional, organism-based
[1] = system: Trypanosoma brucei rhodesiense; experiment: Antitrypanosomal activity against Trypanosoma brucei rhodesiense bloodstream forms after 72 hrs by alamar blue staining based fluorescence assay; assay type: functional, organism-based
Leishmania donovani = experiment: Antileishmanial activity against Leishmania donovani amastigote forms after 72 hrs by alamar blue staining based fluorescence assay; assay type: functional, organism-based
L6 = experiment: Cytotoxicity against rat L6 cells after 72 hrs by alamar blue staining based fluorescence assay; assay type: cell-based
[2] = Selectivity index, ratio of IC50 for rat L6 cells to IC50 for Plasmodium falciparum NF54; assay type: toxicity
HeLa = experiment: Cytotoxicity against human HeLa cells assessed as reduction in cell viability after 72 hrs by CCK8 assay; assay type: functional, cell-based
How it was run: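 HeLa cells (DMEM, 10% FBS) plated at 2 × 10^3/well and attached 24 h at 37 °C, 5% CO2. After a PBS wash, serially diluted samples in DMEM were added for 72 h, with paclitaxel as positive control. Cells were washed, given 10% WST-8 (CCK-8) in DMEM for 3 h, and A450 was read. Viability was taken from three-well means, corrected against blank and control.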

PANC-1 [3] = experiment: Antiausteritic activity against human PANC1 cells in nutrient-deprived medium measured after 24 hrs by WST8 assay; assay type: functional
How it was run: (§1)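 PANC-1 cells seeded at 1.5 × 10^4/well, attached 24 h in DMEM at 37 °C, 5% CO2. After two PBS washes, exposed to serially diluted samples in nutrient-rich DMEM or nutrient-deprived medium (pH 7.4) for 24 h. Then WST-8 (10% in DMEM) for 3 h, A450 read. Viability is relative to control and blank wells. PC50 is the concentration killing 50% of cells preferentially in NDM.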

PANC-1 [4] = experiment: Induction of morphological changes in human PANC1 cells assessed as cell membrane rupture at 5 uM after 24 hrs by ethidium bromide/acridine orange staining based microscopic analysis; assay type: functional
How it was run: (§2)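 PANC-1 cells seeded at 1 × 10^6 per well and attached 24 h. After two PBS washes, treated in NDM with vehicle or 5 μM compound for 24 h. EB/AO dye mix (100 μg mL−1 each in PBS) added for 5 min. Imaged by phase contrast and red/green fluorescence at 20× objective.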

PANC-1 [5] = experiment: Induction of morphological changes in human PANC1 cells assessed as disintegration of cell organelles at 5 uM after 24 hrs by ethidium bromide/acridine orange staining based microscopic analysis; assay type: functional; how it was run: as §2
PANC-1 [6] = experiment: Inhibition of colony formation in human PANC1 cells pretreated for 24 hrs followed by compound washout measured after 10 days by crystal violet staining based assay; assay type: functional, cell-based
How it was run: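 PANC-1 cells plated at 500/well in DMEM and attached 24 h at 37 °C, 5% CO2. Exposed 24 h to compound (1.25 and 2.5 μM) in DMEM or to DMEM alone. Washed with PBS, then grown 10 d in fresh DMEM. Fixed with 4% formaldehyde and stained with crystal violet for 10 min. Colony area quantified; three independent experiments.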

PANC-1 [7] = experiment: Cytotoxicity against human PANC1 cells in DMEM measured after 24 hrs by WST8 assay; assay type: cell-based; settings: panc-1, 24 h; how it was run: as §1

| IC50 (Plasmodium falciparum) [nM] | SMILES | Ratio IC50 [2] | PC50 (PANC-1 [3]) [µM] | Activity (HeLa) | Activity (PANC-1 [3]) | Activity (PANC-1 [4]) | Activity (PANC-1 [5]) | inhibition (PANC-1 [6]) | other results |
| --- | --- | --- | --- | --- | --- | --- | --- | --- | --- |
| 102 | COc1cc(C)c(-c2ccc3c(c2O)[C@@H](C)N[C@H](C)C3)c2ccc(-c3c(C)c(-c4ccc5c(c4O)[C@@H](C)N[C@H](C)C5)c4cccc(OC)c4c3O)c(O)c12 (single isomer, unassigned; atropisomer 2) [listing 1 of 2 here] | 52.3 | 0.87 |  |  |  |  |  | IC50 (Trypanosoma cruzi; Trypanosoma cruzi, L6, 96 h): 21.9 µM; IC50 [1]: 1040 nM; IC50 (Leishmania donovani): 55.8 µM; IC50 (L6; l6): 5.33 µM; IC50 (HeLa; hela): 680 nM |
|  | COc1cc(C)c(-c2ccc3c(c2O)[C@@H](C)N[C@H](C)C3)c2ccc(-c3c(C)c(-c4ccc5c(c4O)[C@@H](C)N[C@H](C)C5)c4cccc(OC)c4c3O)c(O)c12 (atropisomer, axis not shown) [listing 1 of 2 here] |  |  | Dose-dependent effect | Dose-dependent effect | Active | Active | Dose-dependent effect |  |
| 43 | COc1cc(C)c(-c2ccc3c(c2O)[C@@H](C)N[C@H](C)C3)c2ccc(-c3c(C)c(-c4ccc5c(c4O)[C@@H](C)N[C@H](C)C5)c4cccc(OC)c4c3O)c(O)c12 (atropisomer, axis not shown) [listing 2 of 2 here] | 160 | 2.24 |  |  |  |  |  | IC50 (Trypanosoma cruzi; l6): 23.8 µM; IC50 ([1]; Trypanosoma brucei, 72 h): 732 nM; IC50 (Leishmania donovani; Leishmania donovani, 72 h): 89.7 µM; IC50 (L6; Rattus norvegicus, L6, 72 h): 6.85 µM; IC50 (HeLa; Homo sapiens, HeLa, 72 h): 1080 nM; Activity (PANC-1 [7]): Non-Toxic |
|  | COc1cc(C)c(-c2ccc3c(c2O)[C@@H](C)N[C@H](C)C3)c2ccc(-c3c(C)c(-c4ccc5c(c4O)[C@@H](C)N[C@H](C)C5)c4cccc(OC)c4c3O)c(O)c12 (single isomer, unassigned; atropisomer 2) [listing 2 of 2 here] |  |  | Dose-dependent effect | Dose-dependent effect | Active | Active | Dose-dependent effect |  |
|  | COc1cc(C[C@H]2C(=O)OC[C@@H]2Cc2ccc(OC)c(OC)c2)ccc1O [ARCTIGENIN] |  | 0.83 |  |  |  |  |  |  |
